# ChEMBL document CHEMBL1268890, “Binding of diarrheic shellfish poisoning toxins to okadaic acid binding proteins purified from the sponge Halichondria okadai” (Bioorg Med Chem, 2010)
# Active and inactive are the calls of the source. The calls are words filed in the database; no cut-off is given here.
# Assays:
# [1] = target: T1, Okadaic acid binding protein 2.3 (Halichondria okadai) (UniProt B0M1D1); assay: Displacement of [24-3H]OA from Halichondria okadai recombinant OABP 2.3 expressed in Escherichia coli BL21 (DE3) cells
# T1 sequence (whole entry): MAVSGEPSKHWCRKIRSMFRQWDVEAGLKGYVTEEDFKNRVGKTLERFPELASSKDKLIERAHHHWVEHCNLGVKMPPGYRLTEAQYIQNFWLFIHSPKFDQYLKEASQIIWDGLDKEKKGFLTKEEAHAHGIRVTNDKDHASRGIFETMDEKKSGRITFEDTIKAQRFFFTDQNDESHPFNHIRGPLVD
# [2] = system: BL21-DE3; assay: Displacement of [24-3H]OA from Halichondria okadai recombinant OABP 2.1 expressed in Escherichia coli BL21 (DE3) cells
# [3] = system: P388; assay: Blockade of mitomycin-induced cytotoxicity in mouse P388 cells after 2 days by WST-8 assay in presence of Halichondria okadai recombinant OABP 2.1; type: functional, cell-based
# [4] = system: P388; assay: Blockade of okadaic acid-induced cytotoxicity in mouse P388 cells after 2 days by WST-8 assay in presence of Halichondria okadai recombinant OABP 2.1; type: functional, cell-based; settings: P388, 48 h
# Outline: (§1)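 P388 cells kept in RPMI 1640 with FBS, penicillin and streptomycin. Cells exposed to 100 nM okadaic acid together with graded concentrations of recombinant OABP for 2 days. WST-8 then added for 4 h; relative viability read as absorbance at 450 nm; EC50 from dose-response.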
# [5] = system: P388; assay: Blockade of okadaic acid-induced cytotoxicity in mouse P388 cells after 2 days by WST-8 assay in presence of Halichondria okadai recombinant OABP 2.3; type: functional, cell-based; settings: P388, 48 h; outline: as §1
Compound,Activity [1],Activity [2],Activity [3],EC50 [4] [nM],EC50 [5] [nM]
C=C1[C@@H](O)[C@@H]2O[C@]3(CC[C@H](/C=C/[C@@H](C)[C@@H]4CC(C)=C[C@@]5(O[C@H](C[C@@](C)(O)C(=O)O)CC[C@H]5O)O4)O3)CC[C@H]2O[C@@H]1[C@@H](O)C[C@H](C)[C@H]1O[C@@]2(CC[C@H]1C)OCCC[C@H]2C,Dose-dependent effect,Dose-dependent effect,–,–,–
C=C1[C@@H](O)[C@@H]2O[C@]3(CC[C@H](/C=C/[C@@H](C)[C@@H]4CC(C)=C[C@@]5(O[C@H](C[C@@](C)(O)C(=O)O)CC[C@H]5O)O4)O3)CC[C@H]2O[C@@H]1[C@@H](O)C[C@H](C)[C@H]1O[C@@]2(CCCCO2)CC[C@H]1C [OKADAIC ACID],Dose-dependent effect,Dose-dependent effect,inactive,92,87
